Assay results pooled from the literature.
Each line is one published result; the experiments were not run side by side.
SLC22A1: Solute carrier family 22 member 1 (SLC22A1, Homo sapiens, UniProt O15245)

Compound | target or system | test | test system | conditions | endpoint | value
C[C@@]12COCO[C@@H]1CC[C@]1(C)[C@@H]2CC[C@@H]2CN(Cc3ccc(F)cc3)[C@@H](C3=CCOC3=O)C[C@H]21 | MRC5 | cell growth or viability, ATP luminescence |  | 25 µM, 72 h | cell death | -4.3%
C=CCn1c(=O)c2cnc(Nc3ccc(N4CCN(C)CC4)cc3)nc2n1-c1cccc(C(C)(C)O)n1 |  |  | human, plasma | oral, 200 mg, 8 h, single dose | concentration | 300 nM
COc1cc(OC)c2c(=O)cc(-c3cccc(Br)c3)oc2c1 | HS27 | cell growth or viability, MTT |  | 24 h | CC50 | 128 µM
O=C(O)CSc1nnc(Br)n1-c1ccc(C2CC2)c2ccccc12 | SLC22A1 | transporter uptake, inhibitor | MDCK-II | 3 µM, 5 min | inhibition | 36%
CCCCOC(=O)N1CCN(C(=O)[C@H](CP(=O)(O)O)NC(=O)c2cc(N3CC[C@H](OC)C3)nc(-c3ccccc3)n2)CC1 |  |  | human, plasma | subcutaneous, 8 mg, 24 h, single dose | concentration | 0.4 ng/mL
COc1ccc(-c2cc(=O)c3c(OC)cc(OC)c(-c4c(OC)cc(OC)c5c(=O)cc(-c6ccc(OC)cc6)oc45)c3o2)cc1 | HS27 | cell growth or viability, MTT |  | 24 h | CC50 | > 200 µM
COc1ccc(CN2C[C@H]3CC[C@@H]4[C@](C)(COC(C)=O)[C@H](OC(C)=O)CC[C@@]4(C)[C@@H]3C[C@@H]2C2=CCOC2=O)cc1 | MRC5 | cell growth or viability, ATP luminescence |  | 25 µM, 72 h | cell death | 56.4%
CN(C(=O)n1cnc(-c2ccc[n+]([O-])c2)c1)C1CCCCC1 | SLC22A1 | transporter uptake, inhibitor | CHO | 1 µg/mL | inhibition | 13%
COc1cc(OC)c2c(=O)cc(-c3ccc(Br)cc3)oc2c1-c1c(OC)cc(OC)c2c(=O)cc(-c3ccc(Br)cc3)oc12 | HS27 | cell growth or viability, MTT |  | 24 h | CC50 | > 200 µM
CC(=O)OC[C@@]1(C)[C@H]2CC[C@@H]3CN(CC(C)C)[C@@H](C4=CCOC4=O)C[C@H]3[C@]2(C)CC[C@H]1OC(C)=O | MRC5 | cell growth or viability, ATP luminescence |  | 25 µM, 72 h | cell death | 20.7%
COc1cc(C)c(-c2c(C)cc(OC)c3c(=O)cc(-c4ccccc4Br)oc23)c2oc(-c3ccccc3Br)cc(=O)c12 | HS27 | cell growth or viability, MTT |  | 24 h | CC50 | > 200 µM
COc1ccc(CN2C[C@H]3CC[C@@H]4[C@](C)(CO)[C@H](O)CC[C@@]4(C)[C@@H]3C[C@@H]2C2=CCOC2=O)cc1 | MRC5 | cell growth or viability, ATP luminescence |  | 25 µM, 72 h | cell death | -1.8%
